Laboratory results taken from ChEMBL document CHEMBL3396970, “Synthesis and biological evaluation of novel 2,3-disubstituted quinoxaline derivatives as antileishmanial and antitrypanosomal agents” (Eur J Med Chem, 2015).

What was measured:
[1] = test system: Trypanosoma cruzi; test: Antitrypanosomal activity against epimastigote stage of Trypanosoma cruzi Y after 96 hrs by hemocytometry; assay type: functional, organism-based
In short: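 Log-phase parasites (promastigotes 3-day, Warren's medium + 10% FBS, 25°C; epimastigotes 4-day, LIT + 10% FBS, 28°C) seeded at 1 × 10^6 cells/mL with compound (0.1-100 µM; DMSO ≤1%). Promastigotes read at 72 h, epimastigotes at 96 h, by hemocytometer counting. IC50 by nonlinear regression.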

[2] = Selectivity ratio of CC50 to IC50 for promastigote stage of Leishmania amazonensis WHOM/BR/75/JOSEFA; parameters: reference not given here
[3] = Selectivity ratio of CC50 for monkey LLC-MK2 cells to IC50 for epimastigote stage of epimastigote stage of Trypanosoma cruzi Y
[4] = Selectivity ratio of CC50 for monkey LLC-MK2 cells to IC50 for epimastigote stage of epimastigote stage of Trypanosoma cruzi Y; assay type: ADME, cell-based; settings: read-out: Ratio CC50/IC50
[5] = test system: Trypanosoma cruzi; test: Antitrypanosomal activity against amastigote stage of Trypanosoma cruzi Y infected in monkey LLC-MK2 cells after 96 hrs by Geimsa staining-based light microscopy; assay type: functional, organism-based; settings: LLC-MK2, 96 h
In short: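 LLCMK2 monolayers (2.5 x 10^5 cells/mL, 24 h, 37 °C, 5% CO2) infected with trypomastigotes at 10 per host cell for 24 h, washed, treated with compound (0.1 to 50 μM) 96 h. Methanol-fixed, Giemsa-stained, 200 cells counted; survival index (% infected × amastigotes/cell); IC50 by nonlinear regression.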

[6] = test system: Trypanosoma cruzi; test: Antitrypanosomal activity against trypomastigote stage of Trypanosoma cruzi Y infected in monkey LLC-MK2 cells after 96 hrs by Pizzi-Brener method; assay type: functional, organism-based
[7] = Selectivity ratio of CC50 for mouse J774A1 cells to IC50 for promastigote stage of Leishmania amazonensis WHOM/BR/75/JOSEFA; assay type: ADME, cell-based, J774.A1; settings: read-out: Ratio CC50/IC50
[8] = Selectivity ratio of CC50 for monkey LLC-MK2 cells to IC50 for amastigote stage of Trypanosoma cruzi Y; assay type: ADME, cell-based; settings: read-out: Ratio CC50/IC50
[9] = test system: Leishmania amazonensis; test: Antileishmanial activity against promastigote stage of Leishmania amazonensis WHOM/BR/75/JOSEFA after 72 hrs by hemocytometry; assay type: functional, organism-based
[10] = Selectivity ratio of CC50 for monkey LLC-MK2 cells to EC50 for trypomastigote stage of Trypanosoma cruzi Y; assay type: ADME, cell-based; settings: read-out: Ratio CC50/EC50
[11] = test system: Leishmania amazonensis; test: Antileishmanial activity against amastigote stage of Leishmania amazonensis WHOM/BR/75/JOSEFA infected in BALB/c mouse peritoneal macrophages after 72 hrs by Geimsa staining-based light microscopy; assay type: functional, organism-based
[12] = Selectivity ratio of CC50 for BALB/c mouse peritoneal macrophages to IC50 for amastigote stage of Leishmania amazonensis WHOM/BR/75/JOSEFA

Row | SMILES | IC50 [1] | selectivity ratio [2] | selectivity ratio [3] | selectivity ratio [4] | IC50 [5] | EC50 [6] | selectivity ratio [7] | selectivity ratio [8] | IC50 [9] | selectivity ratio [10] | IC50 [11] | Ratio CC50/IC50 [12]
1 | COc1ccc(-c2nc3ccccc3nc2-c2ccc(OC)cc2)cc1 | 36.6 µM | 19.7 | 9 | 9 | 8.6 µM | > 100 µM | 19.7 | 38.4 | 30 µM |  |  | 
2 | CS/C(=C/[N+](=O)[O-])Nc1ccc(N(C)C)cc1 | 31.8 µM | 18.9 | 6.6 | 6.6 |  | 35 µM | 18.9 |  | 52.8 µM | 6 |  | 
3 | COc1ccc2nc(-c3ccccc3)c(S(C)(=O)=O)nc2c1 | 28.4 µM | 4.1 | 9.3 | 9.3 |  | 48.1 µM | 4.1 |  | 24.7 µM | 5.5 |  | 
4 | c1ccc(-c2nc3ccccc3nc2-c2ccc(OCCN3CCCCC3)cc2)cc1 | 21.4 µM | 29.6 | 1.8 | 1.8 |  | 20.3 µM | 29.6 |  | 1.9 µM | 1.8 |  | 
5 | COc1ccc2nc(Cl)c([S+](C)[O-])nc2c1 (stereo not drawn) | 0.5 µM | 27.8 | 39.2 | 39.2 |  | 4.2 µM | 27.8 |  | 0.8 µM | 4.4 | 4.6 µM | 4.9
6 | C[S+]([O-])c1nc2ccc(Cl)cc2nc1Cl (stereo not drawn) | 0.1 µM | 108 | 54.2 | 54.2 |  | 1.7 µM | 108 |  | 0.1 µM | 2.9 | 1.5 µM | 9
7 | CS(=O)(=O)c1nc2ccccc2nc1Cl | 0.6 µM | 14.4 | 70.1 | 70.1 | > 15 µM | 6.4 µM | 14.4 |  | 1.6 µM | 7.3 |  | 
8 | COc1ccc2nc(S(C)(=O)=O)c(Cl)nc2c1 | 3.1 µM | 7.6 | 7.5 | 7.5 |  | 9.8 µM | 7.6 |  | 2.9 µM | 2.4 |  | 
9 | CCCCNc1nc2ccccc2nc1S(C)(=O)=O | 4.4 µM | 11.4 | 5.5 | 5.5 |  | 15.7 µM | 11.4 |  | 2.9 µM | 1.5 |  | 
10 | CS(=O)(=O)c1nc2ccccc2nc1NCCO | 4.2 µM | 13 | 4.4 | 4.4 |  | 22.6 µM | 13 |  | 2.9 µM | 0.8 |  | 
11 | CCCCNc1nc2cc(OC)ccc2nc1S(C)(=O)=O | 55.3 µM | 5.5 | 1.6 | 1.6 |  | 41.2 µM | 5.5 |  | 32.2 µM | 2.1 |  | 
12 | COc1ccc2nc(S(C)(=O)=O)c(NC3CCCCC3)nc2c1 | 29.1 µM | 6.5 | 2.7 | 2.7 |  | 23.6 µM | 6.5 |  | 14.7 µM | 3.3 |  | 
13 | COc1ccc2nc(S(C)(=O)=O)c(NCC(C)C)nc2c1 | 55.4 µM | 3.6 | 1.5 | 1.5 |  | 24.8 µM | 3.6 |  | 27.8 µM | 3.3 |  | 
14 | COc1ccc2nc(S(C)(=O)=O)c(NCCC(C)C)nc2c1 | 38 µM |  |  | 2.6 |  | 22.9 µM | 5 |  | 21.2 µM | 4.2 |  | 
15 | CCCCNc1nc2cc(Br)ccc2nc1S(C)(=O)=O | 2.3 µM | 28.3 | 43.7 | 43.7 | > 25 µM | 5.6 µM | 28.3 |  | 1.6 µM | 17.8 |  | 
16 | CS(=O)(=O)c1nc2ccc(Br)cc2nc1NCCO | 1.6 µM | 40.3 | 3.4 | 3.4 | 7.4 µM | 8.2 µM | 40.3 | 0.8 | 0.8 µM | 0.7 |  | 
17 | COc1ccc2nc(NCC(C)C)c(S(C)(=O)=O)nc2c1 | 3.1 µM | 22.8 | 22.6 | 22.6 | 14.9 µM | 11.7 µM | 22.8 | 4.7 | 2.6 µM | 6 |  | 
18 | CCCCNc1nc2cc(Cl)ccc2nc1S(C)(=O)=O | 2.3 µM | 50.6 | 93.4 | 93.4 |  | 9 µM | 50.6 |  | 1.4 µM | 23.8 |  | 
19 | CS(=O)(=O)c1nc2ccc(Cl)cc2nc1NC1CCCCC1 | 2 µM | 15 | 38.3 | 38.3 | 9.6 µM | 3.9 µM | 15 | 7.9 | 2.2 µM | 19.6 |  | 
20 | C[S+]([O-])c1nc2ccc(Cl)cc2nc1NC1CCCCC1 (stereo not drawn) | 1.8 µM | 33.8 | 21.8 | 21.8 | 7.7 µM | 6.3 µM | 33.8 | 5.1 | 1.9 µM | 6.2 |  | 
21 | CCCCNc1nc2cc(OC)ccc2nc1Cl | 49.5 µM | 4.4 | 7.9 | 7.9 |  | > 50 µM | 4.4 |  | 36.2 µM |  |  | 
22 | CCCCNc1nc2ccc(OC)cc2nc1NCCCC | 29.4 µM | 4.3 | 3.2 | 3.2 |  | > 50 µM | 4.3 |  | 20.9 µM |  |  | 
23 | CCCCNc1nc2ccc(OC)cc2nc1NCc1ccccc1 | 38.4 µM | 3.6 | 0.6 | 0.6 |  | > 50 µM | 3.6 |  | 13.6 µM |  |  | 
24 | COc1ccc2nc(Nc3ccccc3)c(Nc3ccccc3)nc2c1 | 45.6 µM | 4.4 | 1 | 1 |  | 37.9 µM | 4.4 |  | 6.5 µM | 1.2 |  | 
25 | C[C@@H]1[C@H](O)[C@@H](C)/C=C/C=C/C=C/C=C/C=C/C=C/C=C/[C@H](O[C@@H]2O[C@H](C)[C@@H](O)[C@H](N)[C@@H]2O)C[C@@H]2O[C@](O)(C[C@@H](O)C[C@@H](O)[C@H](O)CC[C@@H](O)C[C@@H](O)CC(=O)O[C@H]1C)C[C@H](O)[C@H]2C(=O)O [AMPHOTERICIN B] |  |  |  |  |  |  |  |  |  |  | 0.4 µM | 
